Measurements reported in ChEMBL document CHEMBL5154713, “Illuminating a Dark Kinase: Structure-Guided Design, Synthesis, and Evaluation of a Potent Nek1 Inhibitor and Its Effects on the Embryonic Zebrafish Pronephros” (J Med Chem, 2022).

How the values were obtained:
[1] = target: T1, Serine/threonine-protein kinase Nek1 (Homo sapiens) (UniProt Q96PY6); experiment: Inhibition of human recombinant NEK1 (1 to 505 residues) assessed as residual activity at 1 uM using RLGRDKYKTLRQIRQ as substrate incubated for 40 mins in presence of [gamma-33P]-ATP by radiometric scintillation counting assay relative to control
T1 sequence (whole entry): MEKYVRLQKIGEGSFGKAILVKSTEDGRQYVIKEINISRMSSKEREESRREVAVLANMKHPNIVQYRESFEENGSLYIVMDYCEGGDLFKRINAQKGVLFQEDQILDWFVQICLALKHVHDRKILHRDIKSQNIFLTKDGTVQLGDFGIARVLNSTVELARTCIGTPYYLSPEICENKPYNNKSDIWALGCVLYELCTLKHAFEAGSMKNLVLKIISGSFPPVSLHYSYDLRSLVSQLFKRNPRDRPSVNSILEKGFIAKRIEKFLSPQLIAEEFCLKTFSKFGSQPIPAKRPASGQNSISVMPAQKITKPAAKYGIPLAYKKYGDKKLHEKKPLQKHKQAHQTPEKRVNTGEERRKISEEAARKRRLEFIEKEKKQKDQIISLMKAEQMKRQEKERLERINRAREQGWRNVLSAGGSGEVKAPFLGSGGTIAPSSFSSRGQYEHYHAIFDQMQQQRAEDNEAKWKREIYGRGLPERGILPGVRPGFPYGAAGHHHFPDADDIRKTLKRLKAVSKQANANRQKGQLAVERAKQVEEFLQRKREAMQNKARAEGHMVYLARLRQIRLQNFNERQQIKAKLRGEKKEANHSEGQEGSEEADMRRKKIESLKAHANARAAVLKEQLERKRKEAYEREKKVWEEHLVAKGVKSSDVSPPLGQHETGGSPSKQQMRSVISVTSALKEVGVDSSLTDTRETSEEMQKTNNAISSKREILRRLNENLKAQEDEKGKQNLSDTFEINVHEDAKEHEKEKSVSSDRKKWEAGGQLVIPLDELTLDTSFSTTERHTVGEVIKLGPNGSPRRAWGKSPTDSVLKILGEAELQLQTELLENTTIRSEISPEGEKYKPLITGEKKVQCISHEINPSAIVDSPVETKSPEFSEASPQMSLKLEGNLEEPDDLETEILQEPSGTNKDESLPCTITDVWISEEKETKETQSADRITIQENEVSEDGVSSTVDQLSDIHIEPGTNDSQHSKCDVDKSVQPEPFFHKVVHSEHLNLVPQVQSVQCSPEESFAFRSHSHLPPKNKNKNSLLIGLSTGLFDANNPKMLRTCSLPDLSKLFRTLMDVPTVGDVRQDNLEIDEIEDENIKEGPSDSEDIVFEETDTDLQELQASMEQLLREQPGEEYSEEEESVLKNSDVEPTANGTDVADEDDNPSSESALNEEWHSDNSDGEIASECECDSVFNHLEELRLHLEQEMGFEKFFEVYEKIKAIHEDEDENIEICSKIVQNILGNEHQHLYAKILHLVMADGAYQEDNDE
Outline: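 Eurofins KinaseProfiler radiometric panel, compound at 1 μM, ATP at 10 μM or within 15 μM of apparent Km. For Nek1 (1−505): 8 mM MOPS pH 7.0, 0.2 mM EDTA, 250 μM peptide, 10 mM Mg acetate, [γ-33P]-ATP, 40 min at room temperature. Stopped with 0.5% phosphoric acid, filtermat spotting, scintillation counting. Mean of two independent experiments.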

[2] = target: T2, Serine/threonine-protein kinase Nek1 (Homo sapiens, UniProt Q96PY6); experiment: Inhibition of human recombinant NEK1 (1 to 505 residues) using RLGRDKYKTLRQIRQ as substrate incubated for 40 mins in presence of [gamma-33P]-ATP by radiometric scintillation counting assay
T2 sequence (Q96PY6 whole entry): T1 sequence (whole entry)
Outline: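 Eurofins IC50Profiler radiometric assay on recombinant human Nek1 (1−505), ATP at 10 μM or 90 μM (near Km). Nine concentrations at half-log steps from 10 μM to 1 nM, with vehicle controls. IC50 and 95% CI obtained by four-parameter nonlinear regression. Mean of two independent experiments.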

[3] = target: T2, Serine/threonine-protein kinase Nek1; experiment: Inhibition of human recombinant NEK1 (1 to 505 residues) using ULight-p70 S6K peptide as substrate incubated for 30 mins by LANCE Ultra TR-FRET assay
Outline: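 Recombinant human Nek1 (1−505, 0.02 nM) in 50 mM HEPES pH 7.5, 1 mM EGTA, 10 mM MgCl2, 0.2 mM DTT, 0.01% Tween20, with 50 nM ULight-p70 S6K peptide and 60 μM ATP, 30 min at 22 °C. Stopped with EDTA plus Eu anti-phospho antibody, 1 h signal development. Ten half-log concentrations from 30 μM (10 μM for some) to 1 nM. Mean of two experiments.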

| SMILES | Activity [1] [%] | IC50 [2] [µM] | IC50 [3] [µM] |
| --- | --- | --- | --- |
| O=C(O)[C@H](Cc1ccccc1)NS(=O)(=O)c1ccc(-c2ccnc3[nH]ccc23)cc1 | 94 |  |  |
| CN(C)CCNS(=O)(=O)c1ccc(-c2ccnc3[nH]ccc23)cc1 | 37 | 4.3 | 7.1 |
| CN(CCO)S(=O)(=O)c1ccc(-c2ccnc3[nH]ccc23)cc1 | 46 |  | 2.7 |
| O=S(=O)(NCCO)c1ccc(-c2ccnc3[nH]ccc23)cc1 | 12 | 2 | 3.2 |
| CC(=O)OCCNS(=O)(=O)c1ccc(-c2ccnc3[nH]ccc23)cc1 | 49 |  | 8.8 |
| CN1CCN(S(=O)(=O)c2ccc(-c3ccnc4[nH]ccc34)cc2)CC1 | 45 |  | > 10 |
| O=S(=O)(N[C@H](CO)Cc1ccc(O)cc1)c1ccc(-c2ccnc3[nH]ccc23)cc1 | 33 |  | 2 |
| O=S(=O)(N[C@H](CO)Cc1ccccc1)c1ccc(-c2ccnc3[nH]ccc23)cc1 | 19 |  | 1.9 |
| O=S(=O)(N[C@H](CO)Cc1c[nH]c2ccccc12)c1ccc(-c2ccnc3[nH]ccc23)cc1 | 19 |  | 0.99 |
| O=C(NCCO)c1ccc(-c2ccnc3[nH]ccc23)cc1 | 89 |  | 29 |
| O=S(=O)(NCCN1CCOCC1)c1ccc(-c2ccnc3[nH]ccc23)cc1 | 51 |  | 27 |
| CCN(CC)CCNS(=O)(=O)c1ccc(-c2ccnc3[nH]ccc23)cc1 | 68 |  | 10 |
| O=S(=O)(N[C@@H](CO)Cc1ccccc1)c1ccc(-c2ccnc3[nH]ccc23)cc1 | 16 |  | 1.3 |
| O=S(=O)(NCCN1CCCCC1)c1ccc(-c2ccnc3[nH]ccc23)cc1 | 37 |  | 6.6 |
| COCCNS(=O)(=O)c1ccc(-c2ccnc3[nH]ccc23)cc1 | 44 |  | > 30 |
| CC(C)(C)OC(=O)NCCNS(=O)(=O)c1ccc(-c2ccnc3[nH]ccc23)cc1 | 49 |  |  |
| CC(C)(O)CNS(=O)(=O)c1ccc(-c2ccnc3[nH]ccc23)cc1 | 32 |  | 5.8 |
| O=S(=O)(N[C@@H](CO)Cc1ccc(O)cc1)c1ccc(-c2ccnc3[nH]ccc23)cc1 | 25 |  | 1.6 |
